In ChEMBL document CHEMBL4602720, “Degradation versus Inhibition: Development of Proteolysis-Targeting Chimeras for Overcoming Statin-Induced Compensatory Upregulation of 3-Hydroxy-3-methylglutaryl Coenzyme A Reductase” (J Med Chem, 2020):
The source made the active and inactive calls. The calls are words filed in the database; no cut-off is given here.

Key:
[1] = target: T1, Thioredoxin domain-containing protein 11 (Homo sapiens) (UniProt Q6PKC3); assay: Activation of TXNDC11 (unknown origin)
T1 sequence (whole entry): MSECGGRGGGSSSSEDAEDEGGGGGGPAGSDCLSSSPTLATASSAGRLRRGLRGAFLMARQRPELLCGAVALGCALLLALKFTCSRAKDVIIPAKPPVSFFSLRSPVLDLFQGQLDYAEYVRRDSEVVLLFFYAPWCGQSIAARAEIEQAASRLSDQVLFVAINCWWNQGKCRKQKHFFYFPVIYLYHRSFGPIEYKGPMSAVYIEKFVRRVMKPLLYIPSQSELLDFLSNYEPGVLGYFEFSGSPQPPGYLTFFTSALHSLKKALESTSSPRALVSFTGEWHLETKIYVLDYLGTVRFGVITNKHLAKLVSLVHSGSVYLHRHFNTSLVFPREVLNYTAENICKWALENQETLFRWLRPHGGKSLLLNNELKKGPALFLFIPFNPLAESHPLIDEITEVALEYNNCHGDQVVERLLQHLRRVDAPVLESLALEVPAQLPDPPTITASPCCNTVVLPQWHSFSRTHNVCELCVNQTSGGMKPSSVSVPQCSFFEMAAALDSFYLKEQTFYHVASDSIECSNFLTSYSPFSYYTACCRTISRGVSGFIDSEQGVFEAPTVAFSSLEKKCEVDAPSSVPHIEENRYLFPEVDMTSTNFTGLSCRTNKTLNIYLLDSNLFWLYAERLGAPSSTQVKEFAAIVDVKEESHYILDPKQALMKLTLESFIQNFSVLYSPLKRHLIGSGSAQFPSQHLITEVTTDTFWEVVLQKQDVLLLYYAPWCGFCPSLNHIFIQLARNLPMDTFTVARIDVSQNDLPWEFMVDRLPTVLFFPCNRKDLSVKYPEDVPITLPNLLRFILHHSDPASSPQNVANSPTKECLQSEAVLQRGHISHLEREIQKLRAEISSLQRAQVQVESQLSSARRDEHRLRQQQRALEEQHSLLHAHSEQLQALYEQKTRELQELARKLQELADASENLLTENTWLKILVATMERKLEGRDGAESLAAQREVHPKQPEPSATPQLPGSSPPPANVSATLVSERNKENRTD

[2] = target: T2, Protein cereblon/3-hydroxy-3-methylglutaryl-coenzyme A reductase (Cricetulus griseus) (UniProt P00347+G3H338); assay: Protac activity at CRBN/HMGCR in Insig-1/Insig-2 deficient Chinese hamster SRD15 cells assessed as HMGCR level at 0.01 uM after 16 hrs by immunoblotting analysis (reference value: 1)
In short: (§1)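 Dose-response in SRD15 cells in Medium A with 5% FBS, 16 h treatment, DMSO final 0.1% or lower. RIPA lysates immunoblotted for HMGCR. HMGCR densitometry normalized to actin, with the DMSO group set to 1. Three repeats. DC50 is taken from a dose-response fit of the semi-quantitative blots, mean of 3 independent experiments.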
Target sequence in this assay (G3H338 1-445 partner): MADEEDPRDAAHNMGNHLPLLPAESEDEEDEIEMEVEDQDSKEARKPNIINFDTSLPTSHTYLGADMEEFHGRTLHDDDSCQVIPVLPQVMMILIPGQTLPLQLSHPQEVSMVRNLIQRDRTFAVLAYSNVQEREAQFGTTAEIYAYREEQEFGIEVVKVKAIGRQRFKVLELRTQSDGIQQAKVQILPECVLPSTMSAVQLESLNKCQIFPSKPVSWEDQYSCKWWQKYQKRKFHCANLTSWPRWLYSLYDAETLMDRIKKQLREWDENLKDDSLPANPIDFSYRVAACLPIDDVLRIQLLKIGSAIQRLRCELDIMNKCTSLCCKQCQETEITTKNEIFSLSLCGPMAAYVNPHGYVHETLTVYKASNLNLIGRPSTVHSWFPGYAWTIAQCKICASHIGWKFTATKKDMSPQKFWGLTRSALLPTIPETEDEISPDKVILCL
Target sequence in this assay (P00347 whole entry): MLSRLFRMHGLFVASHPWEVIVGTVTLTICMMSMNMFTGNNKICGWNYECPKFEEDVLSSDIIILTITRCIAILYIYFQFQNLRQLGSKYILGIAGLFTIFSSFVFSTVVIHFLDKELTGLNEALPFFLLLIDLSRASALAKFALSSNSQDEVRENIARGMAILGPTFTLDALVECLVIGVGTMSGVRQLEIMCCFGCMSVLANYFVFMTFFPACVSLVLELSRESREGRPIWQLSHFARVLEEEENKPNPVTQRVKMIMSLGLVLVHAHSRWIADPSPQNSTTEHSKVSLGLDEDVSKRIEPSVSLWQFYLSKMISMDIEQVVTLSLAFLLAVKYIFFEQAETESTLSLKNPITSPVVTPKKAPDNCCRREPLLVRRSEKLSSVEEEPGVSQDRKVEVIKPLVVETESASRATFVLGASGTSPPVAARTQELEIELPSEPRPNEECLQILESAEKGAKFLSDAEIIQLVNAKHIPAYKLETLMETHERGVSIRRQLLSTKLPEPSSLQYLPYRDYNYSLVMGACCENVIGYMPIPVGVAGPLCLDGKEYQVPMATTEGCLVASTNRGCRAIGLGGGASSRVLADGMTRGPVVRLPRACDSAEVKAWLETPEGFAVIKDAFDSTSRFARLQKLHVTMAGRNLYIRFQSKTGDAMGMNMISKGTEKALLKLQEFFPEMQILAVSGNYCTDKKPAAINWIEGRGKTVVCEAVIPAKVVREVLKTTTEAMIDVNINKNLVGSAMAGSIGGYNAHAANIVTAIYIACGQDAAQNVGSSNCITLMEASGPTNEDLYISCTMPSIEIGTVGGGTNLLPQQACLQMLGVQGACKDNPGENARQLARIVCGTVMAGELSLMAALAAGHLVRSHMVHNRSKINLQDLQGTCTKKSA

Huh-7 = assay: Effect on total neutral lipid in human HuH7 cells assessed change in lipid droplet count at 1 uM after 16 hrs by Oil Red O staining based method; format: ADME, cell-based; details: huh-7, 16 h
In short: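 Huh7 cells on glass coverslips, treated, fixed in 4% paraformaldehyde in PBS 30 min at room temperature, stained 15 min with 0.5% (w/v) Oil Red O in propylene glycol, washed in water; lipid droplets examined relative to DMSO.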

[3] = target: T2, Protein cereblon/3-hydroxy-3-methylglutaryl-coenzyme A reductase (Cricetulus griseus); assay: Protac activity at CRBN/HMGCR in Insig-1/Insig-2 deficient Chinese hamster SRD15 cells assessed as induction of HMGCR degradation at 1 uM after 16 hrs by immunoblotting analysis relative to control; in short: as §1
[4] = target: Protein cereblon/3-hydroxy-3-methylglutaryl-coenzyme A reductase (Homo sapiens) (UniProt P04035+Q96SW2); assay: Protac activity at human Flag-tagged CRBN/Myc-tagged HMGCR expressed in HEK293T cells assessed as induction of HMGCR immunoprecipitation 1 uM preincubated for 16 hrs followed by pomalidomide addition addition and measured after 5 hrs by Western blot analysis; format: cell-based; details: HEK-293T
[5] = target: T2, Protein cereblon/3-hydroxy-3-methylglutaryl-coenzyme A reductase (Cricetulus griseus); assay: Protac activity at CRBN/HMGCR in Insig-1/Insig-2 deficient Chinese hamster SRD15 cells assessed as HMGCR level at 1 uM after 16 hrs by immunoblotting analysis (reference value: 1); in short: as §1
Target sequence in this assay (G3H338 1-445 partner): as the sequence (G3H338 1-445 partner) above
Target sequence in this assay (P00347 whole entry): as the sequence (P00347 whole entry) above

[6] = target: T2, Protein cereblon/3-hydroxy-3-methylglutaryl-coenzyme A reductase (Cricetulus griseus); assay: Protac activity at CRBN/HMGCR in Insig-1/Insig-2 deficient Chinese hamster SRD15 cells assessed as HMGCR level at 1 uM after 16 hrs in presence of 0.1 uM atorvastatin by immunoblotting analysis (reference value: 1)
Target sequence in this assay (G3H338 1-445 partner): as the sequence (G3H338 1-445 partner) above
Target sequence in this assay (P00347 whole entry): as the sequence (P00347 whole entry) above

[7] = target: T3, Sterol regulatory element-binding protein 2 (Mus musculus) (UniProt Q3U1N2); assay: Activation of SREBP2 pathway in mouse primary hepatocytes assessed as increase in HMGCR mRNA expression at 0.3 to 1 uM afer 16 hrs by quantitative real-time PCR analysis; format: cell-based
T3 sequence (whole entry): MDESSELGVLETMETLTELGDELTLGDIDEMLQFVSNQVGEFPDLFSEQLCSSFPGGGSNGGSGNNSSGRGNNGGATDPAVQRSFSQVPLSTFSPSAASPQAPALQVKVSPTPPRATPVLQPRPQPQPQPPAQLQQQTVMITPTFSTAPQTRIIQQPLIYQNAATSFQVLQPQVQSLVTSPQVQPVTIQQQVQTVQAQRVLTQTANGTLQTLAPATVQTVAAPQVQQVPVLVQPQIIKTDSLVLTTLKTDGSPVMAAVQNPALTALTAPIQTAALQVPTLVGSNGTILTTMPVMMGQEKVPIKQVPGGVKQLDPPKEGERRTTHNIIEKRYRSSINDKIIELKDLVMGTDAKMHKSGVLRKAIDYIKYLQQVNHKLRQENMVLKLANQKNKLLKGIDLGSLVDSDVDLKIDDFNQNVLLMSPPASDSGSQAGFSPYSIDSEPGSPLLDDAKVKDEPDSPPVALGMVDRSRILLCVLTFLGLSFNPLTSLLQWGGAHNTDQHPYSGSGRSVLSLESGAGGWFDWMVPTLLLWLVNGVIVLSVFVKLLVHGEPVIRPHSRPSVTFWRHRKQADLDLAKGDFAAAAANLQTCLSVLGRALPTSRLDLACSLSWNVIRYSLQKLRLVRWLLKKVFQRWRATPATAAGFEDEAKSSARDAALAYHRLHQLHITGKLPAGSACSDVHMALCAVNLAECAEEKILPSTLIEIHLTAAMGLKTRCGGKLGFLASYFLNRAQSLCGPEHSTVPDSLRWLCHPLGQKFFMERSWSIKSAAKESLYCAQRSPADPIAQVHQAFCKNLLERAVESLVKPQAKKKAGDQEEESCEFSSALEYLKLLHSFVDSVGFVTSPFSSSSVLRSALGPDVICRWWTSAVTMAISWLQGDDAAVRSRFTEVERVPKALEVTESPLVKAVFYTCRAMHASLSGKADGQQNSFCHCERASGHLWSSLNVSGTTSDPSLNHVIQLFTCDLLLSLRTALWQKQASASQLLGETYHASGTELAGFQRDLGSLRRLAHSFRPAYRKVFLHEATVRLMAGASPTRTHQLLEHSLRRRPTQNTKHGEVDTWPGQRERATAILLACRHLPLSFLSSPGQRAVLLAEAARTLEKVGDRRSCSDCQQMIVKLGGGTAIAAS

Chain of Protein cereblon/3-hydroxy-3-methylglutaryl-coenzyme A reductase (Homo sapiens) (P04035 whole entry, looked up): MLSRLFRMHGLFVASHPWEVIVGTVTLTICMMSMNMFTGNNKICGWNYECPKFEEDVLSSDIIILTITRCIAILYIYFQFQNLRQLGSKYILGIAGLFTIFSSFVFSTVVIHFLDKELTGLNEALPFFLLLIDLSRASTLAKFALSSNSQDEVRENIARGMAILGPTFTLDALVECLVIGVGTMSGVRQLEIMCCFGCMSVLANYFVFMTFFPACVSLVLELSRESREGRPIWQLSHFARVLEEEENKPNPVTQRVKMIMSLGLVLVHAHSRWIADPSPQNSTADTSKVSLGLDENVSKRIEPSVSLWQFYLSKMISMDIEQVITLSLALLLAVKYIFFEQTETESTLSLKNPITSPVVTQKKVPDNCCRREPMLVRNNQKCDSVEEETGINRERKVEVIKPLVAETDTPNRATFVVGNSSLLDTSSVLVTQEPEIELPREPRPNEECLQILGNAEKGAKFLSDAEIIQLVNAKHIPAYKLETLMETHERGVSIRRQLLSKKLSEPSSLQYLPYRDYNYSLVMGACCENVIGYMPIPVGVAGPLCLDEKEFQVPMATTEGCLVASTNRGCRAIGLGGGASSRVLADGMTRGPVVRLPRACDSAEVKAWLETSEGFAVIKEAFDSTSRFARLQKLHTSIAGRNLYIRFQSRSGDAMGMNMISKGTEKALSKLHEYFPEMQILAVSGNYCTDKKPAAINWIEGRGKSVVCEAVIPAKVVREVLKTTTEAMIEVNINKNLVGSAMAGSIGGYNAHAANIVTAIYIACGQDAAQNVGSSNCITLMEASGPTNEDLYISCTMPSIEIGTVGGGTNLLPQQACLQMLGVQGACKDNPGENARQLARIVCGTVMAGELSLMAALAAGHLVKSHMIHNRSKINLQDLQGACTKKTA
Chain of Protein cereblon/3-hydroxy-3-methylglutaryl-coenzyme A reductase (Homo sapiens) (Q96SW2 whole entry, looked up): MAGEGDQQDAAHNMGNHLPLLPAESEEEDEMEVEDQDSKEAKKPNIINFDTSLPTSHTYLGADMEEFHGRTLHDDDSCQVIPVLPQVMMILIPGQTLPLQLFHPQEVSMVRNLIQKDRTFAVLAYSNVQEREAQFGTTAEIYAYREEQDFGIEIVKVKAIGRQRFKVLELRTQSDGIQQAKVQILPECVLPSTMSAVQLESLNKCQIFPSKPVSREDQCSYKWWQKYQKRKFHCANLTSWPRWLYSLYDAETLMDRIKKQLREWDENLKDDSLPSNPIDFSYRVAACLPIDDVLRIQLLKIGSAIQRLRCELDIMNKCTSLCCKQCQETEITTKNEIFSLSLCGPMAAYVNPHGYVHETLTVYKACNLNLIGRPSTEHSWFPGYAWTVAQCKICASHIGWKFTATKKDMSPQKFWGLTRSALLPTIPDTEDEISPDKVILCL

CC(C)c1c(C(=O)Nc2ccccc2)c(-c2cccc(OCCCc3cn(CCOCCOCCOCCOCCNc4cccc5c4C(=O)N(C4CCC(=O)NC4=O)C5=O)nn3)c2)c(-c2ccc(F)cc2)n1CC[C@@H](O)C[C@@H](O)CC(=O)O (stereo partly drawn)
fold change (FC) [1]: 7 | fold change (FC) [2]: 0.8 | Activity (Huh-7): Non-Toxic | Activity [3]: 70% | Activity [4]: inactive | fold change (FC) [5]: 0.3 to 0.6 | fold change (FC) [6]: 0.9 | Activity [7]: Active
